14 compounds from ChEMBL document CHEMBL2331109, “Inhibitors of human immunodeficiency virus type 1 (HIV-1) attachment. 12. Structure-activity relationships associated with 4-fluoro-6-azaindole derivatives leading to the identification of 1-(4-benzoylpiperazin-1-yl)-2-(4-fluoro-7-[1,2,3]triazol-1-yl-1h-pyrrolo[2,3-c]pyridin-3-yl)ethane-1,2-dione …” (J Med Chem, 2013) can be followed below.

By AUC is commonly meant concentration integrated over time. Low readings indicate less exposure, high ones more exposure. One may read the Cmax as the highest concentration seen after dosing. As a reminder, the bioavailability is the share of a dose that reaches the circulation, judged against a reference dose that is usually intravenous. Broadly, the clearance is the volume of plasma or blood freed of the substance per unit of time. Higher therefore signals a high capacity for elimination. The solubility is the dissolved amount per volume that the medium holds. The half-life is how long it takes for the measured level to halve.

Values after ≈ are worked out from the molar mass of the structure shown. Some results are limits rather than exact numbers.

The subject of series [1] is Rattus norvegicus. As to the kind of experiment: (§1) AUC in rat at 5 mg/kg, po at 24 hrs. Set-up: time < 24 hr, dose 5 mg/kg, route oral. The note with it: in vivo, 24 h. It counts as ADME, organism-based, Plasma.
Series [2] in a line: Cmax in rat at 5 mg/kg, po. It counts as ADME, organism-based. The note with it: in vivo. On the set-up: dose 5 mg/kg, route oral.
Series [3] is described as follows: Clearance in human liver microsomes. It counts as ADME, Microsome. The note with it: read-out: CLH.
The test system of series [4] is Rattus norvegicus. Put plainly: (§2) Oral bioavailability in rat at 5 mg/kg. The note with it: in vivo. The series is classed as ADME, organism-based.
Series [5] can be described thus: Volume of distribution at steady state in iv dosed rat. Particulars: in vivo, read-out: Vdss; call rule not given here. The series is classed as ADME, organism-based. The method, boiled down: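 Rats dosed intravenously in PEG 400/ethanol (90:10 v/v); steady-state volume of distribution taken from the iv plasma profile.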
The nature of series [6]: as §1. The series is classed as ADME, organism-based, Plasma. On the set-up: time < 24 hr, dose 5 mg/kg, route oral. Particulars: plasma.
Series [7] in a line: as §2. It counts as ADME, organism-based. The note with it: in vivo.
Series [8] can be described thus: Clearance in iv dosed rat. It counts as ADME, organism-based. The note with it: in vivo.
Series [9] is described as follows: Aqueous solubility of the compound. The note with it: buffer. The series is classed as physicochemical.
Series [10] can be described thus: Oral bioavailability in human at 200 mg administered as capsule formulation. The series is classed as ADME, organism-based. Particulars: in vivo. An outline of the steps: (§3)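 Healthy subjects given 200 mg as a spray-dried capsule, fasted, with plasma sampled 0–96 h. Bioavailability is relative to a 20 mg oral solution, based on dose-normalized AUC(INF).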
The subject of a further series is Plasma. Put plainly: Plasma concentration in human at 20 mg, po administered as solution measured after 16 hrs. It counts as ADME, organism-based. The note with it: in vivo, BLD = below limit of detection.
Series [11] is described as follows: Half life in human at 20 mg, po administered as solution measured between 2 and 12 hrs post-dosing. It counts as ADME, organism-based. The note with it: in vivo.
Series [12] is described as follows: Drug absorption in human colon at 200 mg, po measured between 12 to 96 hrs. The series is classed as ADME, organism-based. The note with it: in vivo. An outline of the steps:
as §3

With `CNC(=O)c1ncc(F)c2c(C(=O)C(=O)N3CCN(C(=O)c4ccccc4)CC3)c[nH]c12`, the AUC in the series on Rattus norvegicus [1] stood at 1.5 µM·h. The Cmax in series [2] stood at 326 nM. In addition, the CLint scaled in series [3] is below 21 mL/min/kg. Besides, the F in the series on Rattus norvegicus [4] is on record as 63%. In addition, in [5], the Vd is 0.74 L/kg.

With `NC(=O)c1ncc(F)c2c(C(=O)C(=O)N3CCN(C(=O)c4ccccc4)CC3)c[nH]c12`, the AUC with Rattus norvegicus [1] was 2.6 µM·h. The highest level in series [2] (Cmax) was 603 nM. The CLint scaled in series [3] was below 21 mL/min/kg. Further, the F with Rattus norvegicus [4] is listed as 68%. The Vd in [5] is 1.4 L/kg.

Compound `O=C(C(=O)N1CCN(C(=O)c2ccccc2)CC1)c1c[nH]c2c(-c3cnco3)ncc(F)c12` registered an AUC at 24 h in [6] of 12 µM·h. The compound further displayed a Cmax in series [2] of 1290 nM. Besides, the CLint scaled in series [3] was below 21 mL/min/kg. In [7], this compound returned a bioavailability of 20%. Also, the clearance in series [8] was 1.4 mL/min/kg. Moreover, the Vd in series [5] is 0.14 L/kg.

Take `O=C(C(=O)N1CCN(C(=O)c2ccccc2)CC1)c1c[nH]c2c(-c3cnccn3)ncc(F)c12`: in [3], the CLint scaled is at most 29 mL/min/kg.

Consider `O=C(C(=O)N1CCN(C(=O)c2ccccc2)CC1)c1c[nH]c2c(-c3cc[nH]n3)ncc(F)c12`, for which the AUC with Rattus norvegicus [1] amounted to 12.5 µM·h. The Cmax in [2] was 1400 nM. In series [3], the CLint scaled is below 21 mL/min/kg. Besides, the F with Rattus norvegicus [4] came to 33%. Further, the Vd in series [5] was 0.25 L/kg.

For `NC(=O)c1cc(-c2ncc(F)c3c(C(=O)C(=O)N4CCN(C(=O)c5ccccc5)CC4)c[nH]c23)n[nH]1`, the CLint scaled in [3] was at most 29 mL/min/kg.

Take `CNC(=O)c1cc(-c2ncc(F)c3c(C(=O)C(=O)N4CCN(C(=O)c5ccccc5)CC4)c[nH]c23)n[nH]1`: in series [3], the CLint scaled is at most 29 mL/min/kg.

For `O=C(NCCN1CCOCC1)c1cc(-c2ncc(F)c3c(C(=O)C(=O)N4CCN(C(=O)c5ccccc5)CC4)c[nH]c23)n[nH]1`, the CLint scaled in series [3] is above 29 mL/min/kg.

On to `CN(C)C(=O)c1cc(-c2ncc(F)c3c(C(=O)C(=O)N4CCN(C(=O)c5ccccc5)CC4)c[nH]c23)n[nH]1`, for which, in [3], the CLint scaled is below 21 mL/min/kg.

With `O=C(C(=O)N1CCN(C(=O)c2ccccc2)CC1)c1c[nH]c2c(-n3cncn3)ncc(F)c12`, the Cmax in series [2] was found to be 8760 nM. Moreover, the CLint scaled in [3] was below 21 mL/min/kg. The F with Rattus norvegicus [4] stood at 95%. The Vd in series [5] is 0.26 L/kg.

Compound `Cc1ncn(-c2ncc(F)c3c(C(=O)C(=O)N4CCN(C(=O)c5ccccc5)CC4)c[nH]c23)n1` yielded an area under the curve (AUC) in the series with Rattus norvegicus [1] of 160 µM·h. In series [3], the CLint scaled is below 21 mL/min/kg. The compound further came in with a F in the series on Rattus norvegicus [4] of 77%. Moreover, the Vd in [5] was found to be 0.18 L/kg.

In the series with Rattus norvegicus [1], `Cc1ccn(-c2ncc(F)c3c(C(=O)C(=O)N4CCN(C(=O)c5ccccc5)CC4)c[nH]c23)n1` came in with an AUC of 2.1 µM·h. For the same compound, in [2], the Cmax worked out at 498 nM. For the same compound, the CLint scaled in [3] is below 21 mL/min/kg. Also, the F with Rattus norvegicus [4] was found to be 61%. Moreover, the Vd in series [5] is 0.6 L/kg.

The compound `O=C(C(=O)N1CCN(C(=O)c2ccccc2)CC1)c1c[nH]c2c(-n3ccnn3)ncc(F)c12` had a solubility in [9] of 7 µg/mL (≈ 15.6 µM). Moreover, the bioavailability in [10] turned out to be 30%; in series [7], 64%. Besides, the exposure (AUC) at 24 h in [6] was found to be 86 µM·h. In series [2], this compound yielded a Cmax of 9480 nM. Further, the Cp result with Plasma was “BLD”. Also, the CLint scaled in [3] is below 21 mL/min/kg. The compound also showed a half-life in [11] of 1.4 h. Also, the Drug absorption result in [12] is reported as “Active”.

For `COc1ncc(OC)c2c(C(=O)C(=O)N3CCN(C(=O)c4ccccc4)CC3)c[nH]c12`, in series [6], the AUC at 24 h amounted to 6.3 µM·h. In [2], the Cmax came to 1890 nM. In addition, in series [5], the Vd came to 1.1 L/kg.
